Results collected from several papers.
Target: Serine/threonine-protein kinase MRCK beta (CDC42BPB, Homo sapiens, UniProt Q9Y5S2)

SMILES | effect on | action | technique | tested at | measurement | value
COc1cc2ncnc(Nc3ccc(Oc4ccccc4)c(C)c3C)c2cc1OC | enzyme activity | inhibitor | – | 1 µM | inhibition | 2%
Cc1c(C(=O)O)cc(-c2ccc(C3CCNCC3)cc2)c2ccc(-c3ccc(C(F)(F)F)cc3)cc12 | cell-free assay | – | competition with immobilised ligand | 1 µM | remaining binding | 100%
CC(C)(C)c1nc(-c2cccc(NS(=O)(=O)c3c(F)cccc3F)c2F)c(-c2ccnc(N)n2)s1 | enzyme activity | inhibitor | radiometric | 1 µM | remaining activity | 98%
O=C1Nc2ccc(Cl)cc2C1=Cc1cc(Cl)c(O)c(Cl)c1 | cell-free assay | – | – | 0.5 µM | remaining signal | 91.4%
CCN(CC)CCNC(=O)c1c(C)[nH]c(/C=C2\C(=O)Nc3ccc(F)cc32)c1C | enzyme activity | inhibitor | – | 0.3 µM | inhibition | 8%
CCOC(=O)c1cc2cc(-c3cc(C(=O)NCc4ccc(C(=O)O)cc4)nn3C)ccc2[nH]1 | cell-free assay | – | competition with immobilised ligand | 0.1 µM | remaining binding | 88%
c1ccc(CNc2nc(N3CCOc4ccccc43)nc3c2CCCC3)cc1 | target engagement in cells | inhibitor | chemoproteomics | 20 mM | inhibition | -0.5%
CCCOc1ccc(OC)c(F)c1C(=O)c1ccc(C(=O)N[C@@H]2CNC[C@H]2NC(=O)c2ccc3[nH]ncc3c2)cc1 | enzyme activity | inhibitor | – | 10 µM | remaining activity | 0%
CSc1cccnc1N1CCN(Cc2nc3ccccc3[nH]2)CC1 | cell-free assay | – | competition with immobilised ligand | 1 µM | remaining binding | 100%
O=C(Nc1cnn(-c2csc(C(=O)NC3COC3)c2)c1)Nc1c(F)cccc1Cl | enzyme activity | inhibitor | – | 5 µM | remaining activity | 89%
N#CCCc1ccc2c(c1)-c1[nH]c3ccc([N+](=O)[O-])cc3c1CC(=O)N2 | cell-free assay | – | – | 0.5 µM | remaining signal | 54.1%
O=C(NS(=O)(=O)c1ccc(NCC2CCOCC2)c([N+](=O)[O-])c1)c1ccc(N2CCN(Cc3ccc(C(F)(F)F)cc3-c3ccc(Cl)cc3)CC2)cc1Oc1cnc2[nH]ccc2c1 | cell-free assay | – | competition with immobilised ligand | 1 µM | remaining binding | 94%
CNC(=O)c1cc(Oc2ccc(NC(=O)Nc3ccc(Cl)c(C(F)(F)F)c3)cc2)ccn1 | enzyme activity | inhibitor | – | 10 µM | inhibition | 0%
Cc1c(NC(=O)c2cc(C(N)=O)nc3cc(F)ccc23)c(C(F)(F)F)nn1Cc1ccc(C#N)cc1 | cell-free assay | – | competition with immobilised ligand | 1 µM | remaining binding | 100%
CCN(CC)CCNC(=O)c1c(C)[nH]c(/C=C2\C(=O)Nc3ccc(Cl)cc32)c1C | enzyme activity | inhibitor | – | 0.5 µM | remaining activity | 96.1%
CC/C(=N\NC(=O)C(C)Nc1ccccc1)c1ccc(O)c(C)c1O (stereo not shown) | enzyme activity | inhibitor | – | 0.1 µM | inhibition | 7.1%
